ChEMBL document CHEMBL1133465, “[Pro(3)]Dyn A(1-11)-NH(2): a dynorphin analogue with high selectivity for the kappa opioid receptor” (J Med Chem, 2000)

How the values were obtained:
Cavia porcellus [1] = organism: Cavia porcellus; test: Tested for agonist or antagonist properties in guinea pig ileum by (GPI) assay.
[2] = molecular target: T1, Kappa-type opioid receptor (Homo sapiens, UniProt P41145); test: Binding affinity towards cloned human Opioid receptor kappa 1 in CHO cell membranes.; format: cell-based
[3] = molecular target: T2, Delta-type opioid receptor (Homo sapiens, UniProt P41143); test: (§1) Binding affinity towards cloned human Opioid receptor delta 1 in CHO cell membranes.; format: cell-based
How it was run: (§2)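 Membranes from CHO cells stably expressing cloned human µ, δ or κ receptors in 50 mM Tris-HCl pH 7.8 with EGTA, MgCl2 and protease inhibitors. 50-100 µg protein with 1.0 nM [3H]diprenorphine, 60 min at room temperature. Filtered on PEI/BSA-treated GF/B and counted by scintillation. Nonspecific binding with 10 µM naloxone. Four-parameter one-site fit, Ki by Cheng-Prusoff.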

Mu-type opioid receptor = Mu-type opioid receptor (Homo sapiens, UniProt P35372); test: Binding affinity towards cloned human Opioid receptor mu 1 in CHO cell membranes.; format: cell-based; how it was run: as §2
[4] = Antagonist activity determined in the [35S]GTP-gamma-S, binding assay relative to 50 nM U50,488; format: functional
[5] = molecular target: T1, Kappa-type opioid receptor; test: Binding affinity of Opioid receptor kappa 1 to cloned human opioid receptor in CHO cell membrane.; format: cell-based; how it was run: as §2
Cavia porcellus [6] = organism: Cavia porcellus; test: Antagonist activity determined in the guinea pig assay against U50,488 at 1 uM; format: functional
How it was run: (§3)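 Electrically stimulated guinea pig ileum. Antagonist held at a fixed concentration of 1 µM. IC50 of the reference agonist (U50,488 or [D-Ala3]Dyn A(1-11)-NH2, as the line names) was measured with and without antagonist. Ke was calculated from the shift.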

Cavia porcellus [7] = organism: Cavia porcellus; test: Antagonist activity determined in the guinea pig assay against [D-Ala3] Dyn A (1-11)-NH2 at 1 uM; format: functional; how it was run: as §3
[8] = Antagonist activity determined in the [35S]GTP-gamma-S, binding assay relative to 25 nM [D-Ala3] Dyn A (1-11)-NH2.; format: functional
[9] = molecular target: T1, Kappa-type opioid receptor; test: Binding affinity at Opioid receptor kappa 1 by to cloned human opioid receptors expressed in CHO cell membranes
How it was run: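 Membranes from CHO cells stably expressing cloned human κ receptor; 50-100 µg protein in 50 mM Tris-HCl pH 7.8 with EGTA, MgCl2 and protease inhibitors. […] Nonspecific binding with 10 µM naloxone. Filtration and scintillation counting; Ki by Cheng-Prusoff.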

[10] = molecular target: T1, Kappa-type opioid receptor; test: Human Opioid receptor kappa 1 mediated stimulation of [35S]- GTPgammaS binding in CHO cells (Agonist potency).; format: cell-based
How it was run: (§4)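 κ-expressing CHO membranes (50-150 µg) in 50 mM Tris HCl pH 7.8 with 80-100 pM [35S]GTPγS, 30 µM GDP, 100 mM NaCl and 5.0 mM MgCl2, 1 h at 30 °C. Filtered and counted. Agonist concentration series gave EC50 by nonlinear regression. Maximal response at 10 µM expressed relative to U50,488 set as 100%.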

[11] = molecular target: T2, Delta-type opioid receptor; test: as §1; format: cell-based; remark: listed apart in the source
How it was run: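 Membranes from CHO cells stably expressing cloned human δ receptor; 50-100 µg protein. […] Nonspecific binding with 10 µM naloxone. Filter-bound counts; Ki via Cheng-Prusoff from a one-site fit.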

[12] = molecular target: T1, Kappa-type opioid receptor; test: Human kOpioid receptor kappa 1 mediated stimulation of [35S]- GTPgammaS binding in CHO cells (Agonist potency).; format: cell-based
How it was run: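 Human κ-CHO membranes (50-150 µg) with 80-100 pM [35S]GTPγS, 30 µM GDP and 100 mM NaCl in Tris-HCl pH 7.8; 1 h at 30 °C, then filtration and counting. EC50 from a nonlinear fit of an agonist concentration series. Maximal response at 10 µM expressed relative to U50,488 (100%).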

Cavia porcellus [13] = organism: Cavia porcellus; test: Tested for antagonist activity in guinea pig ileum by (GPI) assay.; format: functional, organism-based
How it was run: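 Electrically evoked contractions of guinea pig ileum. Ke calculated from IC50 of reference agonist (U50,488 or [D-Ala3]Dyn A(1-11)-NH2), measured with and without a fixed concentration of antagonist.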

[14] = Tested for maximum agonist response at concentration 10 uM, relative to that with standard agonist U50,488.; format: functional; how it was run: as §4
Cavia porcellus [15] = organism: Cavia porcellus; test: Tested for agonist or antagonist properties in guinea pig ileum a (GPI) assay.; format: functional, organism-based

T2 sequence (P41143 whole entry): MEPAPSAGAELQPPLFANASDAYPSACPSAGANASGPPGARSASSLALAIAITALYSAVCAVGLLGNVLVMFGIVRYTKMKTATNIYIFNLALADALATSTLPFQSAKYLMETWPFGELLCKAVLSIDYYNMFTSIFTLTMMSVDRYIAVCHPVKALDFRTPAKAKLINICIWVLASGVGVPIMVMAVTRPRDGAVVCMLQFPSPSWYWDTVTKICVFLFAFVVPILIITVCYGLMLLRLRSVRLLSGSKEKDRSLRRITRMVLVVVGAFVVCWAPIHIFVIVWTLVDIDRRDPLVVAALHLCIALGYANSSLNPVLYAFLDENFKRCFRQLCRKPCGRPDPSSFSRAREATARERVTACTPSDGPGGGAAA
T1 sequence (P41145 whole entry): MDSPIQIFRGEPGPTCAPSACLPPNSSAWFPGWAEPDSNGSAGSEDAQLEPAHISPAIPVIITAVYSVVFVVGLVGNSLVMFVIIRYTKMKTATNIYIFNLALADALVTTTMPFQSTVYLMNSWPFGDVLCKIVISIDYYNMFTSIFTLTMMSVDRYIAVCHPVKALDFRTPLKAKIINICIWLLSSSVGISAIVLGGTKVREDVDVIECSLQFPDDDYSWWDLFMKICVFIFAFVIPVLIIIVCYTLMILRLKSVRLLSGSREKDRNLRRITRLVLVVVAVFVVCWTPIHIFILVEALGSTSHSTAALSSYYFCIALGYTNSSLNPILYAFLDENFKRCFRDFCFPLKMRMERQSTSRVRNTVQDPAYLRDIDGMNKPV
Sequence of Mu-type opioid receptor (P35372 whole entry): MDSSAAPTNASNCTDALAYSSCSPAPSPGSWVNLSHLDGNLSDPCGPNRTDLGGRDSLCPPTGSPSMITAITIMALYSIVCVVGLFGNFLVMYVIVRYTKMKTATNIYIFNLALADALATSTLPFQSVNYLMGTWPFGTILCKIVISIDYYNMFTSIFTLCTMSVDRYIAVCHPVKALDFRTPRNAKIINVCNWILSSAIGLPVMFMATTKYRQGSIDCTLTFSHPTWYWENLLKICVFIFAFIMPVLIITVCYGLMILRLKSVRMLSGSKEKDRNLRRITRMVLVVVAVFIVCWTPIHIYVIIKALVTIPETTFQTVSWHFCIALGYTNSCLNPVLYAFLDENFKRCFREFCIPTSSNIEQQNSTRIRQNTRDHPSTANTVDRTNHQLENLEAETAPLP

SMILES	Ki [2] [nM]	Ki [3] [nM]	Ki (Mu-type opioid receptor) [nM]	IC50 [4] [nM]	other results
CC[C@H](C)[C@H](NC(=O)[C@H](CCCN=C(N)N)NC(=O)[C@H](CCCN=C(N)N)NC(=O)[C@H](CC(C)C)NC(=O)[C@H](Cc1ccccc1)NC(=O)[C@@H](C)NC(=O)CNC(=O)[C@@H](N)Cc1ccc(O)cc1)C(=O)N[C@@H](CCCN=C(N)N)C(=O)N1CCC[C@H]1C(=O)N[C@@H](CCCCN)C(N)=O	–	–	–	–	IC50 (Cavia porcellus [1]): 2.38 nM
CC[C@H](C)[C@H](NC(=O)[C@H](CCCN=C(N)N)NC(=O)[C@H](CCCN=C(N)N)NC(=O)[C@H](CC(C)C)NC(=O)[C@H](Cc1ccccc1)NC(=O)CNC(=O)[C@H]1CCCN1C(=O)[C@@H](N)Cc1ccc(O)cc1)C(=O)N[C@@H](CCCN=C(N)N)C(=O)N1CCC[C@H]1C(=O)N[C@@H](CCCCN)C(N)=O	65	3900	1700	940	–
CC[C@@H](C)[C@@H](NC(=O)CNC(=O)[C@@H](N)Cc1ccc(O)cc1)C(=O)N[C@@H](Cc1ccccc1)C(=O)N[C@@H](CC(C)C)C(=O)N[C@@H](CCCN=C(N)N)C(=O)N[C@@H](CCCN=C(N)N)C(=O)N[C@H](C(=O)N[C@@H](CCCN=C(N)N)C(=O)N1CCC[C@H]1C(=O)N[C@@H](CCCCN)C(N)=O)[C@@H](C)CC	–	–	–	–	Ki [5]: 55 nM
Oc1ccc2c3c1O[C@H]1c4[nH]c5c(c4C[C@@]4(O)[C@@H](C2)N(CC2CC2)CC[C@]314)C[C@@]1(O)[C@H]2Cc3ccc(O)c4c3[C@@]1(CCN2CC1CC1)[C@H]5O4 [NORBINALTORPHIMINE]	–	–	–	4.6	Ke (Cavia porcellus [6]): 0.357 nM; Ke (Cavia porcellus [7]): 0.572 nM; IC50 [8]: 4.7 nM
CC[C@H](C)[C@H](NC(=O)[C@H](CCCN=C(N)N)NC(=O)[C@H](CCCN=C(N)N)NC(=O)[C@H](CC(C)C)NC(=O)[C@H](Cc1ccccc1)NC(=O)[C@@H]1CCCN1C(=O)CNC(=O)[C@@H](N)Cc1ccc(O)cc1)C(=O)N[C@@H](CCCN=C(N)N)C(=O)N1CCC[C@H]1C(=O)N[C@@H](CCCCN)C(N)=O	2.7	8800	5700	380	Ki [9]: 7.5 nM; IC50 [8]: 1400 nM
CC[C@H](C)[C@H](NC(=O)[C@H](CCCNC(=N)N)NC(=O)[C@H](CCCNC(=N)N)NC(=O)[C@H](CC(C)C)NC(=O)[C@H](Cc1ccccc1)NC(=O)CNC(=O)[C@@H]1CCCN1C(=O)[C@@H](N)Cc1ccc(O)cc1)C(=O)N[C@@H](CCCNC(=N)N)C(=O)N1CCC[C@H]1C(=O)N[C@@H](CCCCN)C(N)=O	94	6800	3200	760	–
CC[C@H](C)[C@H](NC(=O)[C@H](CCCNC(=N)N)NC(=O)[C@H](CCCNC(=N)N)NC(=O)[C@H](CC(C)C)NC(=O)[C@H](Cc1ccccc1)NC(=O)[C@@H](C)NC(=O)CNC(=O)[C@@H](N)Cc1ccc(O)cc1)C(=O)N[C@@H](CCCNC(=N)N)C(=O)N1CCC[C@H]1C(=O)N[C@@H](CCCCN)C(N)=O	0.15	–	67	–	EC50 [10]: 6.1 nM
CC[C@H](C)[C@H](NC(=O)[C@H](CCCN=C(N)N)NC(=O)[C@H](CCCN=C(N)N)NC(=O)[C@H](CC(C)C)NC(=O)[C@H](Cc1ccccc1)NC(=O)[C@H]1CCCN1C(=O)CNC(=O)[C@@H](N)Cc1ccc(O)cc1)C(=O)N[C@@H](CCCN=C(N)N)C(=O)N1CCC[C@H]1C(=O)N[C@@H](CCCCN)C(N)=O	160	7100	8300	2200	–
CC[C@H](C)[C@H](NC(=O)[C@H](CCCN=C(N)N)NC(=O)[C@H](CCCN=C(N)N)NC(=O)[C@H](CC(C)C)NC(=O)[C@H](Cc1ccccc1)NC(=O)CNC(=O)CNC(=O)[C@@H](N)Cc1ccc(O)cc1)C(=O)N[C@@H](CCCN=C(N)N)C(=O)N1CCC[C@H]1C(=O)N[C@@H](CCCCN)C(N)=O	0.074	–	7.6	–	Ki [11]: 2.9 nM; EC50 [12]: 0.74 nM; IC50 (Cavia porcellus [13]): 0.376 nM; Max agonist response [14]: 73%
CCC[C@H](NC(=O)[C@H](Cc1ccccc1)NC(=O)CNC(=O)CNC(=O)[C@H](Cc1ccc(O)cc1)NCc1ccccc1)C(=O)N[C@@H](CCCN=C(N)N)C(=O)N[C@@H](CCCN=C(N)N)C(=O)N[C@H](C(=O)N[C@@H](CCCN=C(N)N)C(=O)N1CCCC1C(=O)N[C@@H](CCCCN)C(N)=O)[C@@H](C)CC (stereo in doubt)	–	–	–	–	IC50 (Cavia porcellus [15]): 990 nM
